Results taken from ChEMBL document CHEMBL4765273 (Eur J Med Chem, 2020).

How the values were obtained:
Influenza A virus [1] = test: Antiviral activity against Influenza A virus (A/chicken/Hebei/LZF/ 2014(H5N2)) group-2 infected in chicken embryo fibroblast assessed as reduction in viral infection preincubated for 1 hrs followed by fibroblast infection and measured after 72 hrs by hemagglutination titre method; format: functional, organism-based
[2] = Cytotoxicity against chicken embryo fibroblast assessed as reduction in cell viability after 48 hrs by CCK8 assay; parameters: species or system Gallus gallus; conditions: chicken embryo fibroblasts
How it was run: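 Chicken embryo fibroblasts (1×10^5 cells/mL) were cultured 24 h at 37°C, 5% CO2, washed with serum-free DMEM, then exposed to 2-fold serial compound dilutions in 1% FBS DMEM for 48 h. CCK-8 in 1% FBS DMEM was added for 90 min and absorbance read at 450 nm. CC50 was obtained by curve fitting. Blank and cell controls were included.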

Influenza A virus [3] = test: Antiviral activity against Influenza A virus (A/goose/Jiangsu/1306/2014 (H5N8)) group-1 infected in chicken embryo fibroblast assessed as reduction in viral infection preincubated for 1 hrs followed by fibroblast infection and measured after 72 hrs by hemagglutination titre method; format: functional, organism-based
Influenza A virus [4] = test: Antiviral activity against Influenza A virus (A/goose/Guangdong/SH7/2013(H5N1)) group-1 infected in chicken embryo fibroblast assessed as reduction in viral infection preincubated for 1 hrs followed by fibroblast infection and measured after 72 hrs by hemagglutination titre method; format: functional, organism-based
Influenza A virus [5] = test: Antiviral activity against Influenza A virus (A/Duck/Guangdong/674/2014 (H5N6)) group-2 infected in chicken embryo fibroblast assessed as reduction in viral infection preincubated for 1 hrs followed by fibroblast infection and measured after 72 hrs by hemagglutination titre method; format: functional, organism-based
[6] = Inhibition of Influenza A virus (A/goose/Jiangsu/1306/2014 (H5N8)) group-1 Neuraminidase N8 preincubated for 10 mins followed by MUNANA substrate addition and measured after 40 to 60 mins by fluorescence method
How it was run: (§1)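 Virus-derived NA was preincubated 10 min at 37°C with compound in MES buffer. Fluorogenic substrate was added and the reaction run for 40–60 min at 37°C, then stopped with glycine/NaOH. Fluorescence was read at ex 365 / em 460 nm with substrate blanks subtracted. IC50 was taken from percent-inhibition dose-response curves and reported as mean ± SD of three experiments.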

[7] = Inhibition of Influenza A virus (A/goose/Guangdong/SH7/2013(H5N1)) group-1 Neuraminidase N1 preincubated for 10 mins followed by MUNANA substrate addition and measured after 40 to 60 mins by fluorescence method; how it was run: as §1
[8] = Inhibition of Influenza A virus (A/chicken/Hebei/LZF/ 2014(H5N2)) group-2 Neuraminidase N2 preincubated for 10 mins followed by MUNANA substrate addition and measured after 40 to 60 mins by fluorescence method; how it was run: as §1
[9] = Inhibition of Influenza A virus (A/Duck/Guangdong/674/2014 (H5N6)) group-2 Neuraminidase N6 preincubated for 10 mins followed by MUNANA substrate addition and measured after 40 to 60 mins by fluorescence method; how it was run: as §1

Row | Structure (SMILES) | IC50 (Influenza A virus [1]) [µM] | CC50 at 48 h [2] [µM] | IC50 (Influenza A virus [3]) [µM] | IC50 (Influenza A virus [4]) [µM] | IC50 (Influenza A virus [5]) [µM] | IC50 [6] [µM] | IC50 [7] [µM] | IC50 [8] [µM] | IC50 [9] [µM]
1 | CCC(CC)O[C@@H]1C=C(C(=O)O)C[C@H](NC(=O)c2ccccc2)[C@H]1NC(C)=O | > 10 | > 200 | > 10 | > 10 | > 10 | – | – | – | –
2 | CCC(CC)O[C@@H]1C=C(C(=O)O)C[C@H](NCc2ccc([N+](=O)[O-])cc2)[C@H]1NC(C)=O | 0.21 | > 200 | 0.42 | > 10 | 2.16 | – | – | – | –
3 | CCC(CC)O[C@@H]1C=C(C(=O)O)C[C@H](NC/C(C)=C/c2ccccc2)[C@H]1NC(C)=O | 0.16 | > 200 | 0.61 | 0.79 | 3.07 | 0.0926 | 0.0577 | 0.952 | 5.62
4 | CCC(CC)O[C@@H]1C=C(C(=O)O)C[C@H](NCc2cccc(-c3ccccc3)c2)[C@H]1NC(C)=O | 0.23 | > 200 | 0.65 | 0.84 | 4.49 | 0.0831 | 0.054 | 13.7 | 39.1
5 | CCC(CC)O[C@@H]1C=C(C(=O)O)C[C@H](NCc2ccc(C#N)cc2)[C@H]1NC(C)=O | – | > 200 | 0.68 | > 10 | > 10 | – | – | – | –
6 | CCC(CC)O[C@@H]1C=C(C(=O)O)C[C@H](NS(=O)(=O)c2ccc3ccccc3c2)[C@H]1NC(C)=O | > 10 | > 200 | 3.23 | > 10 | > 10 | – | – | – | –
7 | CCC(CC)O[C@@H]1C=C(C(=O)O)C[C@H](NC/C=C/c2cccc(Cl)c2)[C@H]1NC(C)=O | 0.29 | > 200 | 0.13 | 2.99 | 5.52 | 0.309 | 0.129 | 0.869 | 10.7
8 | CCC(CC)O[C@@H]1C=C(C(=O)O)C[C@H](NS(=O)(=O)c2ccc(F)cc2)[C@H]1NC(C)=O | > 10 | > 200 | 4.25 | > 10 | > 10 | – | – | – | –
9 | CCC(CC)O[C@@H]1C=C(C(=O)O)C[C@H](NCc2ccc(Br)cc2)[C@H]1NC(C)=O | 0.11 | > 200 | – | 2.53 | 1.99 | – | – | – | –
10 | CCC(CC)O[C@@H]1C=C(C(=O)O)C[C@H](NC(=O)/C=C/c2ccc(C)cc2)[C@H]1NC(C)=O | > 10 | > 200 | 4.76 | > 10 | > 10 | – | – | – | –
11 | CCC(CC)O[C@@H]1C=C(C(=O)O)C[C@H](N(Cc2ccsc2)Cc2ccsc2)[C@H]1NC(C)=O | 0.15 | > 200 | 0.88 | > 10 | 3.03 | – | – | – | –
12 | CCC(CC)O[C@@H]1C=C(C(=O)O)C[C@H](NCc2cccc(F)c2)[C@H]1NC(C)=O | 0.14 | > 200 | 0.49 | > 10 | 3.87 | – | – | – | –
13 | CCC(CC)O[C@@H]1C=C(C(=O)O)C[C@H](NC(=O)c2ccc(-c3ccccc3)cc2)[C@H]1NC(C)=O | > 10 | > 200 | 3.54 | > 10 | > 10 | – | – | – | –
14 | CCC(CC)O[C@@H]1C=C(C(=O)O)C[C@H](NS(=O)(=O)c2ccc(-c3cccs3)cc2)[C@H]1NC(C)=O | 0.079 | > 200 | 0.053 | 0.29 | 2.39 | – | – | – | –
15 | CCC(CC)O[C@@H]1C=C(C(=O)O)C[C@H](NCc2ccsc2)[C@H]1NC(C)=O | 0.13 | > 200 | 0.081 | > 10 | 3.58 | – | – | – | –
16 | CCC(CC)O[C@@H]1C=C(C(=O)O)C[C@H](NC(=O)/C=C/c2cccc(C)c2)[C@H]1NC(C)=O | > 10 | > 200 | 4.37 | > 10 | > 10 | – | – | – | –
17 | CCC(CC)O[C@@H]1C=C(C(=O)O)C[C@H](NS(=O)(=O)c2ccc(C)cc2)[C@H]1NC(C)=O | > 10 | > 200 | 3.12 | > 10 | > 10 | – | – | – | –
18 | CCC(CC)O[C@@H]1C=C(C(=O)O)C[C@H](NCc2ccc(-c3cccs3)s2)[C@H]1NC(C)=O | 0.083 | > 200 | 0.072 | > 10 | 7.12 | – | – | – | –

Row | Structure (SMILES) | IC50 (Influenza A virus [1]) [µM] | CC50 at 48 h [2] [µM] | IC50 (Influenza A virus [3]) [µM] | IC50 (Influenza A virus [4]) [µM] | IC50 (Influenza A virus [5]) [µM] | IC50 [6] [µM] | IC50 [7] [µM] | IC50 [8] [µM] | IC50 [9] [µM]
19 | CCC(CC)O[C@@H]1C=C(C(=O)O)C[C@H](NC/C=C/c2ccc(N(C)C)cc2)[C@H]1NC(C)=O | 0.065 | > 200 | 0.88 | 1.29 | 2.78 | – | – | – | –
20 | CCC(CC)O[C@@H]1C=C(C(=O)O)C[C@H](NC/C=C/c2ccc(OC)cc2)[C@H]1NC(C)=O | 0.21 | > 200 | 0.64 | 7.56 | 4.07 | – | – | – | –
21 | CCC(CC)O[C@@H]1C=C(C(=O)O)C[C@H](NS(=O)(=O)c2ccc(Cl)cc2)[C@H]1NC(C)=O | > 10 | > 200 | 4.76 | > 10 | > 10 | – | – | – | –
22 | CCC(CC)O[C@@H]1C=C(C(=O)O)C[C@H](NC(=O)/C=C/c2ccc(F)cc2)[C@H]1NC(C)=O | > 10 | > 200 | 5.16 | > 10 | > 10 | – | – | – | –
23 | CCC(CC)O[C@@H]1C=C(C(=O)O)C[C@H](NCc2ccc(-c3ccsc3)cc2)[C@H]1NC(C)=O | 0.1 | > 200 | 0.051 | – | 5.5 | 0.0781 | 0.118 | 1.44 | 34.5
24 | CCC(CC)O[C@@H]1C=C(C(=O)O)C[C@H](NS(=O)(=O)c2ccc(-c3ccccc3)cc2)[C@H]1NC(C)=O | > 10 | > 200 | 6.79 | > 10 | > 10 | – | – | – | –
25 | CCC(CC)O[C@@H]1C=C(C(=O)O)C[C@H](NCc2cccc(C(F)(F)F)c2)[C@H]1NC(C)=O | 0.34 | > 200 | 0.75 | > 10 | 3.17 | – | – | – | –
26 | CCC(CC)O[C@@H]1C=C(C(=O)O)C[C@H](NCc2ccc(F)cc2)[C@H]1NC(C)=O | 0.11 | > 200 | 0.52 | > 10 | 4.57 | – | – | – | –
27 | CCC(CC)O[C@@H]1C=C(C(=O)O)C[C@H](NCc2cccc([N+](=O)[O-])c2)[C@H]1NC(C)=O | 0.24 | > 200 | 0.7 | > 10 | 2.16 | – | – | – | –
28 | CCC(CC)O[C@@H]1C=C(C(=O)O)C[C@H](NCc2cccc(-c3ccsc3)c2)[C@H]1NC(C)=O | 0.07 | > 200 | 0.056 | – | 2.62 | – | – | – | –
29 | NC(=O)c1ncn([C@@H]2O[C@H](CO)[C@@H](O)[C@H]2O)n1 [RIBAVIRIN] | > 10 | > 200 | 1.96 | 4.01 | 6.68 | – | – | – | –
30 | CCC(CC)O[C@@H]1C=C(C(=O)O)C[C@H](NCc2ncc(-c3ccccc3)s2)[C@H]1NC(C)=O | 0.41 | > 200 | 0.49 | > 10 | 4.29 | – | – | – | –
31 | CCC(CC)O[C@@H]1C=C(C(=O)O)C[C@H](NC/C=C/c2ccccc2OC)[C@H]1NC(C)=O | 0.13 | > 200 | 0.089 | 1.2 | 3.07 | 0.0621 | 0.254 | – | 0.155
32 | CCC(CC)O[C@@H]1C=C(C(=O)O)C[C@H](NC(=O)/C=C/c2ccccc2)[C@H]1NC(C)=O | > 10 | > 200 | 5.32 | > 10 | > 10 | – | – | – | –
33 | CCC(CC)O[C@@H]1C=C(C(=O)O)C[C@H](NS(=O)(=O)c2ccccc2)[C@H]1NC(C)=O | > 10 | > 200 | 4.82 | > 10 | > 10 | – | – | – | –
34 | CCC(CC)O[C@@H]1C=C(C(=O)O)C[C@H](NS(=O)(=O)c2ccc(C(C)(C)C)cc2)[C@H]1NC(C)=O | > 10 | > 200 | – | > 10 | > 10 | – | – | – | –
35 | CCC(CC)O[C@@H]1C=C(C(=O)O)C[C@H](NC(=O)/C=C/c2ccc(OC)cc2)[C@H]1NC(C)=O | > 10 | > 200 | 8.48 | > 10 | > 10 | – | – | – | –
